The source of these data is ChEMBL document CHEMBL1147762, “A new chemical tool for exploring the physiological function of the PDE2 isozyme” (Bioorg Med Chem Lett, 2006).

For data set [1], the target named is Histamine H1 receptor (Homo sapiens) (UniProt P35367). The experiment in a line: Percentage binding to histamine H1 at 10 uM.
The nature of data set [2]: Oral bioavailability in rat. Type of data set: ADME, organism-based. To be noted: Sprague-Dawley, in vivo. An outline of the steps:
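Sprague–Dawley rats were dosed intravenously at 1 mg/kg in EtOH:PEG 400:H2O (1:4:5) and orally at 30 mg/kg in 0.5% methylcellulose. Plasma was sampled at 0.083, 0.25, 0.5, 1, 2, 4, 6 and 8 h after dosing and analysed.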

Data set [3] deals with 5-hydroxytryptamine receptor 1A (Homo sapiens) (UniProt P08908). The experiment in a line: Percentage binding to serotonin 5HT1A at 10 uM.
The target of data set [4] is Dual 3',5'-cyclic-AMP and -GMP phosphodiesterase 11A (Homo sapiens, UniProt Q9HCR9). The experiment in a line: Inhibitory activity against PDE11 by scintillation proximity assay. In outline:
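Phosphodiesterase inhibition run as a scintillation proximity assay, with enzyme at a concentration in the linear range. Values are means of n experiments with standard deviation.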

In data set [5] the target is Cyclin-dependent kinase 2 (Homo sapiens) (UniProt P24941). The experiment in a line: Inhibition of CDK2 at 10 uM.
Data set [6] has as its target Serine/threonine-protein kinase Nek6 (Homo sapiens) (UniProt Q9HC98). The experiment in a line: Inhibition of NEK6 at 10 uM.
Data set [7] has as its target cGMP-specific 3',5'-cyclic phosphodiesterase (Homo sapiens, UniProt O76074). The data set can be described thus: Inhibitory activity against PDE5 by scintillation proximity assay. In outline:
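Scintillation proximity assay for phosphodiesterase inhibition. Enzyme is used at a concentration within the linear range, and its KM was measured. Final substrate concentration is 1 µM, below one-third of KM, so IC50 approximates Ki. Results are means of n experiments with standard deviation.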

The target of data set [8] is Glutamate [NMDA] receptor (Homo sapiens) (UniProt Q05586+Q12879+Q13224+O15399+O60391+Q14957+Q8TCU5). The experiment in a line: Percentage binding to NMDA at 10 uM. The data set is classed as protein-complex assay.
Data set [9] deals with Dual specificity tyrosine-phosphorylation-regulated kinase 1A (Homo sapiens) (UniProt Q13627). The data set can be described thus: Inhibition of DYRK1A at 10 uM.
In data set [10] the target is B2 bradykinin receptor (Homo sapiens) (UniProt P30411). The experiment in a line: Percentage binding to bradykinin B2 at 10 uM.
B2 bradykinin receptor (Homo sapiens), sequence (P30411 whole entry): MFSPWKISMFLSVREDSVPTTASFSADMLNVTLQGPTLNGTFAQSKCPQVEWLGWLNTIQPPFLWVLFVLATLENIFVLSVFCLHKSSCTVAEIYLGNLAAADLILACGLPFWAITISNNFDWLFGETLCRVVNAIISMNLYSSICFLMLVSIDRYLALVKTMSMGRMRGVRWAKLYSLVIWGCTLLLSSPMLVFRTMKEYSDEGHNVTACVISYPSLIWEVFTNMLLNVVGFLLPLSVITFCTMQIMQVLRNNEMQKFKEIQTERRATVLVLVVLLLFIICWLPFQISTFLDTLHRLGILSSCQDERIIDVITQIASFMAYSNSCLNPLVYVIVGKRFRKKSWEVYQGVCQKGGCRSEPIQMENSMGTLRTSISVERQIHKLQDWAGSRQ
For data set [11], the target named is Type-2 angiotensin II receptor (Homo sapiens) (UniProt P50052). The data set can be described thus: Percentage binding to angiotensin II type 2 receptor at 10 uM.
In data set [12] the target is Vasopressin V1 receptor (Homo sapiens) (UniProt P37288+P47901). The data set can be described thus: Percentage binding to vasopressin V1 at 10 uM. The data set is classed as protein assay.
The target of data set [13] is RAC-alpha serine/threonine-protein kinase (Homo sapiens) (UniProt P31749). The data set can be described thus: Inhibition of PKBalpha at 10 uM.
RAC-alpha serine/threonine-protein kinase (Homo sapiens), sequence (P31749 whole entry): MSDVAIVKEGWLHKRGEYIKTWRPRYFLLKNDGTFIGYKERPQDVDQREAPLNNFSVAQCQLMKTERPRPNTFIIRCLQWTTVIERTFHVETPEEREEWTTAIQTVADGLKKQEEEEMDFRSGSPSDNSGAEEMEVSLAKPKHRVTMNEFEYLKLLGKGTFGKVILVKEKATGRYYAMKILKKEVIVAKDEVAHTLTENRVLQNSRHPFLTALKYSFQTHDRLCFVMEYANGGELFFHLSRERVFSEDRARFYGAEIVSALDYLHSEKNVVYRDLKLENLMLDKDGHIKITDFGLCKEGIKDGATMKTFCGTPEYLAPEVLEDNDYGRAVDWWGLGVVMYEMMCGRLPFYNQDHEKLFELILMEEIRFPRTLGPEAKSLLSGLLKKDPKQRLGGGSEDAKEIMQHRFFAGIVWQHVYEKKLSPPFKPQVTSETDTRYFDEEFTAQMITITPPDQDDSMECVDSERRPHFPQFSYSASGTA
The next data set has as its system P-glycoprotein (human). The data set can be described thus: Basolateral cell permeability in MDCK with MDR transfectant overexpressing human p-glycoprotein. The data set is classed as ADME, cell-based. To be noted: MDCK-MDR1.
A short description of data set [14]: Activity against GABA uptake at 10 uM. In outline: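 Single-concentration screen within a panel of 54 receptors and ion channels, measuring binding or interaction at each target.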
For data set [15], the target named is D(3) dopamine receptor (Homo sapiens) (UniProt P35462). The data set can be described thus: Percentage binding to dopamine D3 at 10 uM.
D(3) dopamine receptor (Homo sapiens), sequence (P35462 whole entry): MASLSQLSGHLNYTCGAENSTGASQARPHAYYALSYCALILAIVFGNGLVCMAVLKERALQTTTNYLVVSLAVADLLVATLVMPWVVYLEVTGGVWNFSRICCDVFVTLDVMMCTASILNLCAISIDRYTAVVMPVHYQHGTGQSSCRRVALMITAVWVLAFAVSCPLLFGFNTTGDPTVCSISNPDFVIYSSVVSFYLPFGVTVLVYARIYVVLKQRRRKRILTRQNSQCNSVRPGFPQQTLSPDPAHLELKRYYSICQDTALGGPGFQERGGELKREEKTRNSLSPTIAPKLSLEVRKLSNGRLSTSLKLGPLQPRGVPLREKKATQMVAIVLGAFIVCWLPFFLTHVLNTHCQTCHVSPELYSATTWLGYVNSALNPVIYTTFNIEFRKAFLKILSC
The target of data set [16] is Type-1 angiotensin II receptor (Homo sapiens) (UniProt P30556). The data set can be described thus: Percentage binding to angiotensin II type1 receptor at 10 uM.
Type-1 angiotensin II receptor (Homo sapiens), sequence (P30556 whole entry): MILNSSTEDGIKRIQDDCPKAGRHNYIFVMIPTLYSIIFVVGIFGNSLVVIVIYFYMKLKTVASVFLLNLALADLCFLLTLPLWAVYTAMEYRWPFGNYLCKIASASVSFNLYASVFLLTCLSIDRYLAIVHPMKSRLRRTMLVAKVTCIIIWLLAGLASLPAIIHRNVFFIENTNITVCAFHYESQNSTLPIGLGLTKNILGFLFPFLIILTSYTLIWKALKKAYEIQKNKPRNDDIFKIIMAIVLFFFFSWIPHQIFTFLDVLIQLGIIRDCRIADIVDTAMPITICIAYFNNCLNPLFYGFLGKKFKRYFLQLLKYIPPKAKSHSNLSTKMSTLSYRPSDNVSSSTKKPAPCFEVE
In data set [17] the target is Muscarinic acetylcholine receptor M3 (Homo sapiens) (UniProt P20309). The experiment in a line: Percentage binding to muscarinic M3 at 10 uM.
The nature of data set [18]: Apical cell permeability in parental MDCK cells.
The target in data set [19] is Histamine H2 receptor (Homo sapiens) (UniProt P25021). The data set can be described thus: Percentage binding to histamine H2 at 10 uM.
Histamine H2 receptor (Homo sapiens), sequence (P25021 whole entry): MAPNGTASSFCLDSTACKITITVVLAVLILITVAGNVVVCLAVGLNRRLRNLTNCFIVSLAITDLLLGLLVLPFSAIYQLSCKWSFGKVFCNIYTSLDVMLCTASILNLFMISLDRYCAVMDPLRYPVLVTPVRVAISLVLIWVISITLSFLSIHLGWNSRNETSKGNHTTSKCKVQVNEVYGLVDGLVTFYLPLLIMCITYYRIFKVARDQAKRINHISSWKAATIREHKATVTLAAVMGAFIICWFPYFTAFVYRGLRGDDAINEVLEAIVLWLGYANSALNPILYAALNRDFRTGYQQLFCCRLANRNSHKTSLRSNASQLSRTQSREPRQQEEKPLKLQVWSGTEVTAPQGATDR
In data set [20] the target is Rho-associated protein kinase 2 (Homo sapiens) (UniProt O75116). The data set can be described thus: Inhibition of ROCK2 at 10 uM.
Rho-associated protein kinase 2 (Homo sapiens), sequence (O75116 whole entry, looked up): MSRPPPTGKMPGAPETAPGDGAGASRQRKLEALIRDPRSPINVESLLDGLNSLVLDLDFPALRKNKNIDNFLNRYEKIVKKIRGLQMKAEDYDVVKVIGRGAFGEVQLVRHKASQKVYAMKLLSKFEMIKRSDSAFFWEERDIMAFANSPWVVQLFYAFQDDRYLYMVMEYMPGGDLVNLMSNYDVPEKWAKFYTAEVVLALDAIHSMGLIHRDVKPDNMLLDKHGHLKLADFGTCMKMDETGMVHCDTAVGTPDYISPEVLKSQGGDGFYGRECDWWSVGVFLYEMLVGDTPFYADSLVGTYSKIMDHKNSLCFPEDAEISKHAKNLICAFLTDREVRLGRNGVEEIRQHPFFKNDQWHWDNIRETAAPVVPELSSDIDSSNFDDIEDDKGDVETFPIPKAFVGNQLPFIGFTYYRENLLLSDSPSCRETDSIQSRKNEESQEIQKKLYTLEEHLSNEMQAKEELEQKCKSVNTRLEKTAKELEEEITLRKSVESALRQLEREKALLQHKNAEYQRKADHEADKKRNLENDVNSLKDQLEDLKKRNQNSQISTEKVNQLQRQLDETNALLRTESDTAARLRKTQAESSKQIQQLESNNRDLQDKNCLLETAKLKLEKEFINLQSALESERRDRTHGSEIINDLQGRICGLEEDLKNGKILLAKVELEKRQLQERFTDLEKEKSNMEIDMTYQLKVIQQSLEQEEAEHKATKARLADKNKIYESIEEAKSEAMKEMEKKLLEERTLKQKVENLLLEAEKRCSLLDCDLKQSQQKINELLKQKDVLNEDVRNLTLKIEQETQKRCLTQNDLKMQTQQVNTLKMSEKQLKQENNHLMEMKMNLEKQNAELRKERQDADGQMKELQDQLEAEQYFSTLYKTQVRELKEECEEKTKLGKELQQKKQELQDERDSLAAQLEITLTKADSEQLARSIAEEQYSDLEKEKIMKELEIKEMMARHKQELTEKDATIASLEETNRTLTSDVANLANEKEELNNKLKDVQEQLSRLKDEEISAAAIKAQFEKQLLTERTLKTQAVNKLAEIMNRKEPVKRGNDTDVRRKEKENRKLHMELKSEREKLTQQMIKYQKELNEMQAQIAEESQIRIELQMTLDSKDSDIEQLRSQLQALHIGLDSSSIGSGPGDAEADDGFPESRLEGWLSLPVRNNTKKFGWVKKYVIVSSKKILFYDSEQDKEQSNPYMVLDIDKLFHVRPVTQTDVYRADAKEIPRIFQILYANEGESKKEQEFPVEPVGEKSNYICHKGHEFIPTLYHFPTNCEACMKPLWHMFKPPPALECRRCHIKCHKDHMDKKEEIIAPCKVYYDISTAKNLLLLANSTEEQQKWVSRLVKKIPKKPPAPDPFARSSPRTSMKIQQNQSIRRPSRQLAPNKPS
Data set [21] in a line: Volume of distribution in rat. To be noted: Sprague-Dawley, in vivo, read-out: Vdss. The data set is classed as ADME, organism-based.

Histamine H1 receptor (Homo sapiens), sequence (P35367 whole entry): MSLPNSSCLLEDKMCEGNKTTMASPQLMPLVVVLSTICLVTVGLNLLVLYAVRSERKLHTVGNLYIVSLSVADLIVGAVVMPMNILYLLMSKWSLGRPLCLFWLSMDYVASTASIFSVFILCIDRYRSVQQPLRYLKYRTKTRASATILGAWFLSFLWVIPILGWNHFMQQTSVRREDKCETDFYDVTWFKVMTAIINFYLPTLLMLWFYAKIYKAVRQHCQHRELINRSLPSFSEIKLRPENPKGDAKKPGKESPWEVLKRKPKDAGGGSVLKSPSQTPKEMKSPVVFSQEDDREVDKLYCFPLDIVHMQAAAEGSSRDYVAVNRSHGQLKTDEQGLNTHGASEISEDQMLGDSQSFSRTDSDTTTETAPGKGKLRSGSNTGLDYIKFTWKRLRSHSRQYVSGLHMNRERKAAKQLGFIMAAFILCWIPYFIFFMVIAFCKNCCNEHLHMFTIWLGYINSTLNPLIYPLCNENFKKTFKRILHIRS
Dual 3',5'-cyclic-AMP and -GMP phosphodiesterase 11A, sequence (Q9HCR9 whole entry): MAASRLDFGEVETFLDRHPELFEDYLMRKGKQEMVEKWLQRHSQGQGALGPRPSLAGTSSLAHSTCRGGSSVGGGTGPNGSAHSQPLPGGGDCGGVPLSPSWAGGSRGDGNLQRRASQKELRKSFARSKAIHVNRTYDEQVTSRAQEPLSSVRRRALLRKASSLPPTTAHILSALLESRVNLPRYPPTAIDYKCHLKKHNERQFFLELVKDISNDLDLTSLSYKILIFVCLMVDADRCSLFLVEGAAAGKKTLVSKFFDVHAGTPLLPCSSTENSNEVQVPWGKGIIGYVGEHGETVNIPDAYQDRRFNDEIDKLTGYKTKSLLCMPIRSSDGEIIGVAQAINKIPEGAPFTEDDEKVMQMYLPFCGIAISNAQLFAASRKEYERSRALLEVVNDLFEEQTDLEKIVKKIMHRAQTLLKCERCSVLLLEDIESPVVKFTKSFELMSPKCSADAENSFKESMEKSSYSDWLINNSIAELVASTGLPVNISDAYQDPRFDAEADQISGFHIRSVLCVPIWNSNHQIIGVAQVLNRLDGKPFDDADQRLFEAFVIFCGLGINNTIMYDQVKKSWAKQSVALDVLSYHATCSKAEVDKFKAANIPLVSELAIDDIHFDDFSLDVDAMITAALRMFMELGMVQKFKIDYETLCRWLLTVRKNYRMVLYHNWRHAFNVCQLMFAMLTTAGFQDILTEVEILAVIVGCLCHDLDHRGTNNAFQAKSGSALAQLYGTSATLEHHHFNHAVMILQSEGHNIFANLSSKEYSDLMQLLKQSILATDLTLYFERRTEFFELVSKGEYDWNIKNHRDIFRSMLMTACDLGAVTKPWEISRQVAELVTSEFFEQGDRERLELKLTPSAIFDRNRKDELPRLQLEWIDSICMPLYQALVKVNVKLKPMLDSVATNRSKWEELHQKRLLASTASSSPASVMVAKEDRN

Turning to `CN1C(=O)C(C(=O)Nc2nncs2)c2cc3occc3cc21` (configuration not stated), the Activity in data set [1] came out at 7%; in data set [3], 23%; in data set [8] it was 7%; in data set [10], 5%; in data set [11], 4%; in [12] it was 5%. Besides, the Activity in [14] worked out at 8%; in [15], 0%; in data set [16], 11%; in data set [17] it was 0%; in [19] it was 0%. Moreover, in data set [2], the bioavailability worked out at 41%. Also, the IC50 in [4] was 11.6 µM; in [7] it was more than 16 µM. The inhibition was 2% in data set [5]; 7% in data set [6]; 53% in data set [9]; 14% in [13]; 20% in data set [20]. In addition, the apparent permeability (Papp) in the data set on P-glycoprotein (human) came out at 4.6 ×10⁻⁶ cm/s; in data set [18], 3 ×10⁻⁶ cm/s. Also, in data set [21], the Vd was 0.1 L/kg.
